For series [1], the system named is HEK293-EBNA. Nature of the series: Selectivity index, ratio of Ki for human CB1R transfected in HEK293EBNA cell membrane to ratio of Ki for human CB2R transfected in HEK293EBNA cell membrane incubated for 90 mins by Microbeta TriLux based luminescence analysis. The procedure, abridged:
(§1)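 Membranes of HEK293EBNA cells expressing human CB1 (~0.415 mg/mL protein) or CB2 (~0.18 mg/mL) incubated 90 min at 30 °C with [³H]-CP55940 (0.54 nM CB1; 0.33 nM CB2) and competitor, in Tris buffer pH 7.4 with EDTA, MgCl₂, BSA. Filtered, washed, bound radioactivity counted; IC50 by curve fitting, Ki by Cheng–Prusoff; selectivity = Ki CB1/Ki CB2.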

For series [2], the species on record is Mus musculus. The experiment in a line: Antagonist activity at cannabinoid receptor in ICR mouse vas deferens assessed as reduction of WIN55212-2-induced inhibition of electrically evoked contraction at 1 uM incubated for 10 mins prior to WIN55212-2 addition. Format: tissue-based.
The target in series [3] is T1, Cannabinoid receptor 1 (Homo sapiens, UniProt P21554). The experiment in a line: Displacement of [3H]CP55940 from human CB1R transfected in HEK293EBNA cell membranes incubated for 90 mins by Microbeta TriLux based luminescence analysis. Also noted: species or system HEK293-EBNA.
T1 sequence (P21554 whole entry): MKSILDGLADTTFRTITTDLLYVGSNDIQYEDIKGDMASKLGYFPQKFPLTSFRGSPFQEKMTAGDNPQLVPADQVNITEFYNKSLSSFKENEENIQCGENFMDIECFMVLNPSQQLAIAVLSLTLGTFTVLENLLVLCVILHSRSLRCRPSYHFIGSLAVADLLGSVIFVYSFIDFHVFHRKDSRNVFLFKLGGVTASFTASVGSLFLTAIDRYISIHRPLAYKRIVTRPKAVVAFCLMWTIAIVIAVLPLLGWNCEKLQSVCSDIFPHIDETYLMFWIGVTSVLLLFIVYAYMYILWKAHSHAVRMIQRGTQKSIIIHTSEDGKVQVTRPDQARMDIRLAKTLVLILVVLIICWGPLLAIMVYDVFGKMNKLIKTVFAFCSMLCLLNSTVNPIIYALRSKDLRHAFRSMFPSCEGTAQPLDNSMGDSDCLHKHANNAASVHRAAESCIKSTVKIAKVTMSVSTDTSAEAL
The target of series [4] is Cannabinoid receptor 2 (Homo sapiens, UniProt P34972). Nature of the series: Displacement of [3H]CP55940 from human CB2R transfected in HEK293EBNA cell membrane incubated for 90 mins by Microbeta TriLux based luminescence analysis. Format: cell membranes, HEK293-EBNA. (In general: Loss of bound radioactivity is the signal in a displacement assay; it reports binding, not function.)
Sequence of Cannabinoid receptor 2 (P34972 whole entry): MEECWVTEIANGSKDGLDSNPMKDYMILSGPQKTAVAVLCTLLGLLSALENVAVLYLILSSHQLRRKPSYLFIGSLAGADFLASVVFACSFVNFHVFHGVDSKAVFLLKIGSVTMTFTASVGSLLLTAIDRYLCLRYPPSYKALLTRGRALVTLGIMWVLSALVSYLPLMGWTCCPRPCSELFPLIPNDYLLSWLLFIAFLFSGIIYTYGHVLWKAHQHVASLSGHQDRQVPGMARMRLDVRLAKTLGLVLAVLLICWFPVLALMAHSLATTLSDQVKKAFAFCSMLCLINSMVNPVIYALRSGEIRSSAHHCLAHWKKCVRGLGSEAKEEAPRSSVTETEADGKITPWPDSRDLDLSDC

For series [5], the system named is MC3T3-E1. The experiment in a line: Cytotoxicity against mouse MC3T3-E1 cell assessed as reduction in cell viability at 1 uM incubated for 48 hrs by MTT assay. The format is cell-based. The note with it: mc3t3-e1, 48 h. The procedure, abridged:
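MC3T3-E1 cells in 96-well plates, 24 h in DMEM/10% FBS, then 48 h with compound at 10⁻⁶ M or vehicle; viability by MTT reduction; three experiments in sextuplicate.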
A general note: Tetrazolium dyes change colour on reduction, which living cells bring about.

Series [6] has as its target Cannabinoid receptor 2 (Mus musculus) (UniProt P47936). Nature of the series: Agonist activity at CB2 receptor in mouse MC3T3-E1 cells assessed as induction of bone activity by measuring increase in collagen I gene expression at 1 uM incubated for 72 hrs by real time PCR analysis. The format is cell-based. The procedure, abridged:
(§2)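 MC3T3-E1 cells in DMEM/10% FBS for 24 h; attached cells moved to osteogenic medium (50 μg/mL ascorbic acid, 10⁻⁹ M dexamethasone, 10 mM β-glycerophosphate) with agent (HU308 10⁻⁶–10⁻⁸ M; antagonists 10⁻⁶ M) or vehicle, 72 h at 37 °C, 5% CO₂. Collagen type I mRNA from total RNA by RT-qPCR, ΔΔCT relative quantification; three experiments in triplicate.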
(Quantitative PCR measures a nucleic acid by following its amplification.)

The target is the same in series [7]. The experiment in a line: Antagonist activity at CB2 receptor in mouse MC3T3-E1 cells assessed as inhibition of HU308-induced collagen I gene expression at 1 uM pretreated with compound and HU308 for 24 hrs followed by further incubation with HU308 for 48 hrs by real time PCR analysis. Format: cell-based. The note with it: filed as antagonist, time 72.0 hrs. The procedure, abridged: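 MC3T3-E1 cells seeded 24 h in DMEM/10% FBS, then pre-treated 24 h in osteogenic medium (ascorbic acid, dexamethasone, β-glycerophosphate) with 10⁻⁶ M antagonist plus HU308 10⁻⁸ M; medium then replaced by osteogenic medium with HU308 10⁻⁸ M alone (controls vehicle) for 48 h more. Collagen I mRNA by RT-qPCR, ΔΔCT; three experiments in triplicate.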

In series [8] the target is T1, Cannabinoid receptor 1. Nature of the series: Displacement of [3H]CP55940 from human CB1R transfected in HEK293EBNA cell membrane incubated for 90 mins by Microbeta TriLux based luminescence analysis relative to control. Format: cell membranes. The note with it: HEK293-EBNA. The procedure, abridged: as §1
Series [9] addresses Cannabinoid receptor 2 (Mus musculus) (UniProt P47936). The experiment in a line: Agonist activity at CB2 receptor in mouse MC3T3-E1 cells assessed as induction of bone activity by measuring increase in collagen I gene expression at 0.01 to 1 uM incubated for 72 hrs by real time PCR analysis. The format is cell-based. The note with it: filed as agonist, dose microM 0.01-1, time 72.0 hrs. The procedure, abridged:
as §2

SMILES strings stand for the structures. Calls of active or inactive are those of the source. The calls are words filed in the database; no cut-off is given here. Some results are limits rather than exact numbers.

By inhibition is commonly meant how much of the control response was suppressed. For orientation: Ki means the dissociation constant of the complex between target and ligand, obtained from inhibition or displacement. A high value points to lower affinity.

Sequence of Cannabinoid receptor 2 (Mus musculus) (P47936 whole entry): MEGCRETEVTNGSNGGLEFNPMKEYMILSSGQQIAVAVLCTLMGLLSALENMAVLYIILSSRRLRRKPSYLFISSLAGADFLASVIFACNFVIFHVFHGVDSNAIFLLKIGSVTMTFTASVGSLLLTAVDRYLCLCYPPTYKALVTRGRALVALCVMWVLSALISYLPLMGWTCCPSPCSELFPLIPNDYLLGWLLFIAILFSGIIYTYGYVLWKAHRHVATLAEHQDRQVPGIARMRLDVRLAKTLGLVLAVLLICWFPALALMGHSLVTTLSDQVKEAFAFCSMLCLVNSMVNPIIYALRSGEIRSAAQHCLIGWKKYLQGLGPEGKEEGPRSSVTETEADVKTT

As to `CCCCCn1nc(OCc2ccc3ccccc3c2)c2cc([N+](=O)[O-])ccc21`, the Ratio Ki in series [1] worked out at 1.2. Also, in series [2], the inhibition entry was “inactive”.
Turning to `Cc1c(C(=O)NN2CCCCC2)nn(-c2ccc(Cl)cc2Cl)c1-c1ccc(I)cc1`, the inhibition entry in series [2] (filed as antagonist) is “Active”.
As to `c1ccc2cc(COc3nn(CCC4CCCCC4)c4ccccc34)ccc2c1`, the inhibition constant Ki in series [3] is 0.15 µM; in series [4], over 40 µM. Further, the Ratio Ki in series [1] is under 0.004. In addition, in series [2], the inhibition entry was “inactive”.
As for `Cn1nc(OCc2ccc3ccccc3c2)c2ccccc21`, the Ki is 4 µM in series [3] and 10.1 µM in series [4]. Further, the Ratio Ki in [1] was found to be 0.4. For the same compound, in [2] (filed as antagonist), the inhibition entry is “Active”.
As for `CCCCCOc1nn(CCCCC)c2ccc([N+](=O)[O-])cc12`, the Ratio Ki in series [1] was found to be 1.9. Further, the inhibition result in series [2] is “inactive”.
With `CCCCCn1nc(OCc2ccc(OC)cc2)c2cc([N+](=O)[O-])ccc21`, the Ratio Ki in series [1] is 1.6. In addition, the inhibition result in [2] (filed as antagonist) was “Active”.
As to `O=[N+]([O-])c1ccc2c(c1)c(OCC1CCCCC1)nn2Cc1ccccc1`, the Ratio Ki in [1] is over 444. Further, the Activity entry in [5] is “Non-Toxic”. In series [6], the result was inactive. Also, the inhibition result in series [7] and in series [2] (filed as antagonist) was “Active” each time.
On to `CCCn1nc(OCc2ccc3ccccc3c2)c2cc([N+](=O)[O-])ccc21`, for which the Ki was 0.356 µM in series [3] and 0.47 µM in series [4]. Also, the Ratio Ki in series [1] was found to be 0.8. In addition, the Activity result in series [5] is on record as “Non-Toxic”. Further, the outcome in [6] was inactive. For the same compound, the inhibition entry in series [7] and in series [2] (filed as antagonist) was “Active” throughout.
For `O=[N+]([O-])c1ccc2c(c1)c(OCc1ccccc1)nn2Cc1ccccc1`, in series [1], the Ratio Ki was 3. In addition, the inhibition entry in series [2] is “inactive”.
On to `COc1ccc(COc2n[nH]c3ccccc23)cc1`, for which the Ki in [3] is 21 µM; in series [4] it was 4.5 µM. Moreover, the Ratio Ki in series [1] is 4.7. For the same compound, the inhibition result in series [2] was “inactive”.
Regarding `O=[N+]([O-])c1ccc2[nH]nc(OCc3ccc4ccccc4c3)c2c1`, the results for the Ki in series [3] and in series [4] were 13.6 µM and 5 µM, respectively. The Ratio Ki in series [1] was determined as 2.7. Also, the inhibition entry in series [2] was “inactive”.
Consider `Cn1nc(OCc2cccc3ccccc23)c2cc([N+](=O)[O-])ccc21`, for which the figures for the inhibitory constant (Ki) in series [3] and in series [4] were at least 40 µM and 0.25 µM, respectively. Besides, the Ratio Ki in [1] is over 160. Moreover, in series [2] (filed as antagonist), the inhibition result is “Active”.
As to `c1ccc2cc(COc3n[nH]c4ccccc34)ccc2c1`, the values for the Ki in series [3] and in series [4] were 21.7 µM and 7 µM, respectively. In addition, the Ratio Ki in [1] is 3.1. For the same compound, the inhibition entry in series [2] is “inactive”.
Regarding `c1ccc(COc2nn(Cc3ccccc3)c3ccccc23)cc1`, the Ratio Ki in series [1] came out at 0.7. Besides, the inhibition entry in series [2] was “inactive”.
Consider `Cn1nc(OCCc2ccccc2)c2cc([N+](=O)[O-])ccc21`, for which the inhibitory constant (Ki) is over 40 µM in series [3] and 1.2 µM in series [4]. Moreover, the Ratio Ki in series [1] is over 33.3. Further, in series [8], the inhibition was determined as 25%. For the same compound, in series [2], the inhibition entry was “inactive”.
In the case of `COc1ccc(COc2n[nH]c3ccc([N+](=O)[O-])cc23)cc1`, the inhibition constant Ki is over 40 µM in [3] and 1.8 µM in [4]. In [1], the Ratio Ki was over 22.2. The inhibition result in series [2] is “inactive”.
In the case of `c1ccc2c(COc3n[nH]c4ccccc34)cccc2c1`, the inhibition constant (Ki) in series [3] was 1.6 µM; in [4], 0.44 µM. Besides, in [1], the Ratio Ki was 3.6. Moreover, the inhibition result in series [2] is “inactive”.
`O=[N+]([O-])c1ccc2c(c1)c(OCc1ccc3ccccc3c1)nn2Cc1ccccc1`: the Ratio Ki in [1] is over 25. Also, in series [2], the inhibition result was “inactive”.
As for `O=[N+]([O-])c1ccc2[nH]nc(OCc3cccc4ccccc34)c2c1`, the values for the Ki in series [3] and in series [4] were over 40 µM and 0.9 µM, respectively. Also, in series [1], the Ratio Ki is over 44.4. Besides, the inhibition in [8] came out at 38%. The inhibition result in series [2] (filed as antagonist) was “Active”.
Regarding `Nc1ccc2c(c1)c(OCc1ccccc1)nn2Cc1ccccc1`, in series [1], the Ratio Ki was 2.5. For the same compound, the inhibition entry in [2] (filed as antagonist) is “Active”.
Turning to `c1ccc2c(c1)c(OCC1CCCCC1)nn2CC1CCCCC1`, the Ratio Ki in [1] was 0.2. Also, the inhibition entry in [2] was “inactive”.
For `Cn1nc(OCc2ccc3ccccc3c2)c2cc([N+](=O)[O-])ccc21`, the values for the Ki in series [3] and in [4] were over 40 µM and 3.5 µM, respectively. Also, in series [1], the Ratio Ki is over 11.4. The inhibition result in series [2] (filed as antagonist) is “Active”.
`CCCn1nc(OCc2ccc3ccccc3c2)c2cc(N)ccc21`: the Ki in [3] turned out to be 1.6 µM; in series [4], 2.9 µM. For the same compound, the Ratio Ki in [1] is 0.6. The inhibition entry in series [2] was “inactive”.
With `CCCCCCC(C)(C)c1cc(OC)c([C@H]2C=C(CO)[C@H]3C[C@@H]2C3(C)C)c(OC)c1`, in series [9], the result was Active.

The values above are taken from ChEMBL document CHEMBL4725407, “New cannabinoid receptor antagonists as pharmacological tool” (Bioorg Med Chem, 2020).
